ChEMBL document CHEMBL5329218, “Novel styryl-thiazole hybrids as potential anti-Alzheimer's agents” (RSC Med Chem, 2023)
Active and inactive are the calls of the source. No cut-off for these calls is given here.

Assays:
[1] = Genotoxicity in human SH-SY5Y cells assessed as nuclear abnormalities by measuring total notched mutations at 100 ug/ml incubated for 24 hrs by Hoechst 33258 staining based fluorescent microscopy (reference value: 5); type: toxicity, cell-based; conditions: dose 100 µg/ml
[2] = test system: SH-SY5Y; assay: Antialzheimer activity against RA/BDNF-treated human SH-SY5Y cells assessed as cell viability at 12.5 to 100 ug/ml incubated for 24 hrs by MTT assay; type: functional, cell-based; conditions: dose 12.5-100 µg/ml
In short: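 SH-SY5Y grown in DMEM:F12 with 10% FBS at 37 °C, 5% CO2. Differentiated with 10 µM retinoic acid to day 8 (3% FBS medium refreshed every 2 days), then 25 nM BDNF for 5 days. Compound exposure, then MTT for 3 h at 37 °C. Formazan dissolved in DMSO, absorbance at 570 nm. 1.0% Triton X-100 as control.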

[3] = Genotoxicity in human SH-SY5Y cells assessed as nuclear abnormalities by measuring total micronucleus at 100 ug/ml incubated for 24 hrs by Hoechst 33258 staining based fluorescent microscopy (reference value: 6); type: toxicity, cell-based; conditions: dose 100 µg/ml
[4] = Genotoxicity in human SH-SY5Y cells assessed as nuclear abnormalities by measuring total lobbed nucleus at 100 ug/ml incubated for 24 hrs by Hoechst 33258 staining based fluorescent microscopy (reference value: 5); type: toxicity, cell-based; conditions: dose 100 µg/ml
[5] = Genotoxicity in human SH-SY5Y cells assessed as mean nuclear abnormalities measured per 1000 cells at 100 ug/ml incubated for 24 hrs by Hoechst 33258 staining based fluorescent microscopy (reference value: 0.016 +/- 0.007); type: toxicity, cell-based; conditions: dose 100 µg/ml
[6] = test system: SH-SY5Y; assay: Neuroprotective activity against amyloid beta 1-42-treated human SH-SY5Y cells assessed as decrease in AChE activity incubated for 30 mins by microplate reader analysis (reference value: 459.6 +/- 32.152 mU/ml); type: functional; conditions: dose 0.5 mM
[7] = test system: SH-SY5Y; assay: Neuroprotective activity against amyloid beta 1-42-treated human SH-SY5Y cells assessed as decrease in beta-secretase activity measured per mg protein incubated for 30 mins by microplate reader analysis (reference value: 54.35 +/- 4.34 RFU); type: functional; conditions: 0.5 h
[8] = molecular target: Acetylcholinesterase (Homo sapiens, UniProt P22303); assay: Inhibition of AChE (unknown origin) using acetylthiocholine iodide as substrate prewarmed for 10 mins followed by substrate addition measured after 15 mins by DTNB assay
Sequence of Acetylcholinesterase (P22303 whole entry): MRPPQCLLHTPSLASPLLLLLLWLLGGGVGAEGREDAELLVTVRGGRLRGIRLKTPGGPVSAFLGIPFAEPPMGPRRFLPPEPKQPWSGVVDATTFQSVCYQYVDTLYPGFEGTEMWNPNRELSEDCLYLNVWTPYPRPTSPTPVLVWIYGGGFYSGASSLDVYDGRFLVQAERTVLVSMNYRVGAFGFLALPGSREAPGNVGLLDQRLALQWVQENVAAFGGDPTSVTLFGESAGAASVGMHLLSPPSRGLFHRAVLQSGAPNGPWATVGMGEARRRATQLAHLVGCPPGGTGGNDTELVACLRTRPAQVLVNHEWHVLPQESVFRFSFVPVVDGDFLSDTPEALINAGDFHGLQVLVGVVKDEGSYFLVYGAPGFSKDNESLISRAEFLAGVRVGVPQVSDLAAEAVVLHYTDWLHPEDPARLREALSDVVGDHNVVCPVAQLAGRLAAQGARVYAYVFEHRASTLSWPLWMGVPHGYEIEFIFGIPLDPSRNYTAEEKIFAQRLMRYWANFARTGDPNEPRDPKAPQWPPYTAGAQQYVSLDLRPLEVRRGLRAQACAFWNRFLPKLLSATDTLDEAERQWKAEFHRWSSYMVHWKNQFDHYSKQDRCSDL
In short: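 Purified AChE at 0.005 unit per well in 50 mM Na2HPO4, pH 7.7. Test compound at 0.5 mM per well, read at 405 nm, then preincubated 10 min at 37 °C. Started with acetylthiocholine iodide and DTNB (each 0.5 mM per well). Absorbance at 405 nm after 15 min at 37 °C. Eserine reference, triplicate; % inhibition versus control, IC50 by kinetics fitting.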

[9] = molecular target: Beta-secretase 1 (Homo sapiens, UniProt P56817); assay: Inhibition of BACE1 (unknown origin) expressed in baculovirus expression system using Rh-EVNLDAEFKQuencher peptide substrate incubated for 90 mins by FRET assay
Sequence of Beta-secretase 1 (P56817 whole entry): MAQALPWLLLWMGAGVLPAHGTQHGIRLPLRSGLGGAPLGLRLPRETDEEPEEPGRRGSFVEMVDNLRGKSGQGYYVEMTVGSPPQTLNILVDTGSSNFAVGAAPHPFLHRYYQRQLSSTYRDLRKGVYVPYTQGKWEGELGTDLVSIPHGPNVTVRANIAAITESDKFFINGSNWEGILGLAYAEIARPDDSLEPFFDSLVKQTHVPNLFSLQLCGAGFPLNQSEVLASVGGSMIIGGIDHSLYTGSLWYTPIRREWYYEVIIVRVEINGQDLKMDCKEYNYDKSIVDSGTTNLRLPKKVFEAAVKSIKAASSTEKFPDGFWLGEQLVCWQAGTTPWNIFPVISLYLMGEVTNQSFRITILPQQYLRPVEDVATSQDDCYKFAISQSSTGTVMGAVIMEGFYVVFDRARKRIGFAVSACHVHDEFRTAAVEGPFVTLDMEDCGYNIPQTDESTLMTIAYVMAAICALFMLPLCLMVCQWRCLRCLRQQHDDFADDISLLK

[10] = test system: SH-SY5Y; assay: Neuroprotective activity against amyloid beta 1-42-treated human SH-SY5Y cells assessed as reduction in beta amyloid aggregation by Congo Red dye based analysis relative to control; type: functional; design: scale not given: the % may be the effect or the level left
In short: (§1)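 SH-SY5Y differentiated with RA then BDNF. Aβ1-42 pre-fibrillized at 20 µM in medium for 24 h, then 20 µM added with compounds for 24 h. Cells fixed in 4% paraformaldehyde at 4 °C for 30 min. Stained with 1 µM Congo red for 1 h in the dark, washed with PBS, dye extracted into DMSO, absorbance at 497 nm.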

[11] = test system: SH-SY5Y; assay: Neuroprotective activity against amyloid beta 1-42-treated human SH-SY5Y cells assessed as increase in cell viability at 50 ug/ml incubated for 24 hrs by MTT assay relative to control; conditions: dose 50 µg/ml
[12] = test system: SH-SY5Y; assay: Neuroprotective activity against amyloid beta 1-42-treated human SH-SY5Y cells assessed as reduction in beta amyloid aggregation by Congo Red dye based analysis; type: functional, cell-based; in short: as §1
[13] = test system: SH-SY5Y; assay: Neuroprotective activity against amyloid beta 1-42-treated human SH-SY5Y cells assessed as increase in cell viability at 25 ug/ml incubated for 24 hrs by MTT assay relative to control; conditions: dose 25 µg/ml

SMILES | Activity [1] | Activity [2] | Activity [3] | Activity [4] | Activity [5] | Activity [6] [mU/ml] | Activity [7] [RFU] | IC50 [8] [µM] | IC50 [9] [µM] | Activity [10] [%] | Activity [11] [%] | Activity [12] | Activity [13] [%]
COc1ccc(/C=C/c2nc(-c3ccc(OC)cc3)cs2)cc1 | 5 | Active | 6 | 6 | 0.017 | 397.6 | 14.13 | 197 | 78.2 | >80 | ~34 |  | 
Brc1ccc(-c2csc(/C=C/c3ccccc3)n2)cc1 | 9 | Active | 4 | 5 | 0.017 | 375.6 | 17.41 | 229 | 44.4 |  |  | Active | ~30
